Most compounds without a hit are left out; they make up all but 4.8% or so of the library.
HSF1 activator = increases HSF-1 driven luciferase reporter signal. NIH3T3-HGL HSF-1 luciferase reporter, MG132, 8 h; 100% = twice DMSO control signal. activation, % at 9 µM. 300,000 tested, 1.7% active;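 active means mean replicate activation of at least 50% with a set share of replicates each reaching 50%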
GPR7 antagonist = human neuropeptides B/W receptor 1 antagonism; P48145; inhibition, % at 4.4 µM; AID 1861; GPR7-expressing cells, fluorescence antagonist assay; 290,000 tested, 1.1% active; in the data active means inhibition above about 16%, passing the limit was not always enough;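 further: cells stimulated with the agonist NPW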
Target sequence (P48145 whole entry, looked up): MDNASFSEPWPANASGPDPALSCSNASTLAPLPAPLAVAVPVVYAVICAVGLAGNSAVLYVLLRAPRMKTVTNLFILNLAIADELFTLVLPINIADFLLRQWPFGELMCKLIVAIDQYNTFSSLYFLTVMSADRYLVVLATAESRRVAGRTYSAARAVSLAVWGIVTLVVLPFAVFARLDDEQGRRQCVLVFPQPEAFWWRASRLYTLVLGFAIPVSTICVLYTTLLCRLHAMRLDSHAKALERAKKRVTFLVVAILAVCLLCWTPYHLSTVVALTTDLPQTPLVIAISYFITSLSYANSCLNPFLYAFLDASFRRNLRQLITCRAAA
T cruzi inh = T. cruzi replication inhibition; AID 1885; 300,000 tested, 1.4% active; inhibition, % (test concentration not listed); T. cruzi beta-gal in NIH3T3, luminescence, 90 h;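 active means mean inhibition across valid replicates above about 55%, limit read from the data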;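 further: signal also drops with host cell toxicity which is not excluded here; higher percent means less beta-gal luminescence so fewer parasites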
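System – NIH/3T3 host cells with β-galactosidase reporter T. cruzi · Doses – single 50 nL compound addition per well in DMSO · Reagent – 5000 T. cruzi trypomastigotes/well · Medium – Low-serum DMEM with 2% FBS · Timing – ≥90 h infection period, 3 h prior cell attachment · Evaluation – parasite load inhibition, % · Technique – GalScreen luminescence, 60 min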
Jurkat NFkB inh = inhibitors of the PMA/ionomycin-induced NF-kB reporter in Jurkat cells; PMA/ionomycin-induced NF-kB luciferase reporter, luminescence; inhibition, % at 4 µM; 330,000 tested, 0.53% active; AID 435003; in the data active means inhibition above about 50%
HSF1 inhib = HSF1 inhibition. NIH3T3-HGL HSE-luciferase, MG132-induced, luminescence 8 h; hits give low values. activity change, negative = inhibition, % at 7.5 µM (by protocol). 300,000 tested, 0.77% active;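 active means more than half of replicate wells show activity change below -50%, luminescence cut by over half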;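 further: luciferase reports HSF-1 transcriptional activity via heat shock element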
697 NFkB inh = inhibitors of the PMA/ionomycin-induced NF-kB reporter in 697 B cells | 697 B-cell NF-kB luciferase reporter, 16 h | inhibition, % at 4 µM | 330,000 tested, 0.33% active | AID 435022; in the data active means inhibition above about 35%
Hits are given with their value; – = inactive; ? = inconclusive; · = no result shown.

SMILES	HSF1 activator	GPR7 antagonist	T cruzi inh	Jurkat NFkB inh	HSF1 inhib	697 NFkB inh
COc1ccc(C2c3c(ncn(CCCO)c3=N)Oc3ccc4ccccc4c32)cc1OC (stereo not given)	–	–	–	–	–	–
CCOc1ccccc1NC(=O)CCCNC(=O)c1ccc(Cl)cc1	–	–	–	–	–	–
NC(=O)c1ccccc1NC(=O)/C=C/c1ccccc1	–	–	–	–	–	–
O=C(c1cccs1)N1N=C(c2ccccc2)CC1c1ccccc1O (stereo not given)	·	–	57	–	·	–
CCNc1nc(NCC)nc(SCCOc2ccc(C)cc2)n1	–	–	–	–	–	–
Cc1cnc(-c2nnc(N(C)C(=O)c3cccnc3)s2)cn1	–	–	–	–	–	–
CC1CCc2c(sc(NC(=O)CCCn3cnc([N+](=O)[O-])n3)c2C(N)=O)C1 (stereo not given)	–	–	–	–	–	–
CCCS(=O)(=O)c1nnnn1-c1cccc(OC)c1	–	–	–	·	-94.7	·
COc1ccc(CNCCc2ccccc2)cc1OCC(N)=O	–	–	?	–	–	–
CN(C)CCCNc1nc(-c2ccccc2)nc2ccccc12	–	–	–	–	–	–
O=C(CC(C(=O)N1CCc2ccccc21)n1ccnc1)N1CCc2ccccc2C1 (stereo not given)	–	–	72	–	–	–
O=C(NC(=S)Nc1ccccc1C(F)(F)F)c1ccccc1F	76	–	–	–	–	–
COc1cccc(CNC(=O)CCC2CCCN(Cc3cc4ccccc4o3)C2)c1 (stereo not given)	–	–	62	–	–	–
Cc1ccc(NC2=CC(=O)C(=O)c3ccccc32)cc1	80	–	–	–	–	–
Cc1cc(NCc2ccccn2)n2ncc(-c3ccc(Cl)cc3)c2n1	52.5	–	–	–	–	–
O=C(/C=C/c1cccc([N+](=O)[O-])c1)NC(=S)Nc1cccc(NC(=O)c2ccccc2Cl)c1	61	–	–	–	–	–
CCOc1cc(CNc2cccc3ccccc23)cc(Br)c1OCC(=O)NC(C)(C)C	–	–	55	–	–	–
Oc1ccc(/C=N/N(c2ccccc2)c2ccccc2)cc1O	83	–	–	–	–	–
O=C(Nc1ccc(N=Nc2ccccc2)cc1)c1ccccc1Cl	72.5	–	–	–	–	–
N#CCc1c(C#N)c(N)nc(N2CCN(S(=O)(=O)c3ccccc3)CC2)c1C#N	86	–	–	–	–	–
COc1ccc(C(NC(C)=O)c2cc(Cl)c3cccnc3c2O)cc1 (stereo not given)	–	–	63	–	–	–
O=C1CC(NS(=O)(=O)c2ccc([N+](=O)[O-])cc2)CN1c1ccc(Cl)cc1 (stereo not given)	–	·	62	–	–	–
O=C1CC(N2CCN(c3ncccn3)CC2)C(=O)N1CCc1ccccc1 (stereo not given)	–	–	–	–	–	–
CCOC(=O)[C@@H]1[C@H]2COc3ccccc3[C@H]2N2C(=O)N(c3cccc(F)c3)C(=O)[C@]12C	–	–	–	–	–	–
CCN1C(=O)[C@H]2[C@@H](c3ccc(OC)cc3)N3C(=O)CN(CCOC)C(=O)[C@@]3(C)[C@H]2C1=O	–	–	–	–	–	–
SMILES	HSF1 activator	GPR7 antagonist	T cruzi inh	Jurkat NFkB inh	HSF1 inhib	697 NFkB inh
CCCn1c(=N)c(C(=O)NC2CCCC2)cc2c(=O)n3cccc(C)c3nc21	–	–	·	–	–	–
Cn1c(=O)cc(SCC(=O)N2CCOCC2)c2ccc(Cl)cc21	98	–	–	–	–	–
CN(C)S(=O)(=O)c1ccc(C(=O)OCC(=O)Nc2ccccc2OC(F)F)cc1	–	–	–	–	–	–
Cc1ccccc1-c1cn(-c2ccccc2)c(=S)[nH]1	–	–	–	–	–	–
CCCn1c(=O)[nH]c(=O)c2c1nc(-c1ccccc1OC(F)F)n2CCOC	53	–	–	–	–	–
C=CCN(C(=O)CSC1=NC(=O)CN1C(C)=O)c1nc(C)c(-c2ccccc2)s1	–	–	70	–	–	–
COc1ccccc1C1NC=C([N+](=O)[O-])C=C1[N+](=O)[O-] (stereo not given)	–	–	78	–	–	–
CS(=O)(=O)N(CC(=O)NCCSCc1cccc(Cl)c1)c1ccc(F)cc1	–	–	–	–	–	–
COc1ccc(CNC(=O)CN(Cc2ccccc2)S(=O)(=O)c2ccc(Cl)cc2)cc1	–	–	74.2	–	–	–
Cc1ccccc1CNC(=O)Nc1ccc(Cl)cc1	?	–	–	–	–	–
CCc1cc2c(=O)c(-c3nc4ccccc4n3C)c(C)oc2c(CN(CC)CC)c1O	–	–	–	–	–	–
O=C1C(=O)c2c(C(=O)c3ccccc3)coc2-c2ccccc21	–	–	58.0	–	–	–
Cc1ccc(S(=O)(=O)N(CC(=O)Nc2ccc(Cl)c([N+](=O)[O-])c2)C2CCCCC2)cc1	–	–	58.6	–	–	–
O=C(NCC1CCOCC1)c1ccc2nc(Cc3cccc(Cl)c3)oc2c1	54.0	–	–	–	–	–
N/C(=N\OC(=O)c1cccs1)c1ccc(Cl)cc1	60	–	–	–	–	–
CC(=O)c1ccc(N=C2C(=O)Nc3ccccc32)cc1	62	–	–	–	–	–
O=C(Nc1ccc(S(=O)(=O)N2CCc3ccccc32)cc1)c1ccc2c(c1)OCO2	–	–	56.8	–	–	–
O=C(CCNC(=O)C1CCN(S(=O)(=O)c2ccccc2)CC1)NCc1ccncc1	–	–	–	–	–	–
CCOC(=O)c1ccc(-n2[nH]c(-c3ccccc3)cc2=O)cc1	–	–	–	–	-72.0	–
O=C(Nc1c(Cl)ccc2nsnc12)c1ccc([N+](=O)[O-])o1	–	–	–	–	–	–
Cc1nnc(SCC(=O)Nc2sc3c(c2C(=O)c2ccccc2)CCCC3)s1	–	–	–	–	–	–
Cc1cc(C)nc(N/N=C/c2ccc3c(c2)OCCO3)n1	–	–	–	–	–	–
O=C(CC(c1ccco1)S(=O)(=O)c1ccccc1)c1ccccc1 (stereo not given)	84.9	–	–	–	–	–
C/C(CC(C)(C)C1CCCCC1)=N\NC(N)=S	–	37	56	–	–	–
CC(C)c1nnc(NC(=O)CSc2nnc(-c3ccco3)o2)s1	–	–	–	–	–	–
N#Cc1nc(COc2ccccc2)oc1N1CCN(c2cccc(Cl)c2)CC1	–	–	–	–	–	–
Cc1cccc(CN2CCC(C(=O)Nc3cccc(-c4cccc(F)c4)c3)CC2)n1	–	–	–	–	–	–
CC(Sc1nnnn1C)C(=O)Nc1nc(-c2ccc(F)c(F)c2)cs1 (stereo not given)	·	·	·	–	·	–
Cc1cccc(NC(=O)COc2ccc(Br)cc2/C=N/O)c1	107	–	–	–	–	–
